Laboratory results: the EternaBench riboswitch data

System: MS2 coat protein
Test: apparent Kd, MS2 coat protein; higher = weaker binding; RNA-MaP array; theophylline 2 mM where present
Procedure, shortened: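 SNAP-549-labelled MS2 coat protein, doubled from 0.7 or 1.5 nM to 3 µM, was titrated over designs transcribed by stalled E. coli RNA polymerase on Illumina sequencing-chip clusters. Titrations were run without and then with constant ligand in 100 mM Tris-HCl pH 7.5, 80 mM KCl, 4 mM MgCl2, BSA, DTT, yeast tRNA and Tween-20. The apparent Kd is the median of filtered per-cluster fits to green signal normalised to red-channel RNA signal and control-cluster median Fmax.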

[1] = designed as: OFF switch for theophylline, no ligand
[2] = ligand present: theophylline, designed as: OFF switch for theophylline
[3] = designed as: ON switch for theophylline, no ligand
[4] = ligand present: theophylline, designed as: ON switch for theophylline

Sequence	apparent Kd [1]	apparent Kd [2]	apparent Kd [3]	apparent Kd [4]
GCUUGGGUGGCCCAGCCCUGGCAGGGCGAUACCAGCACGGUAACGUGCCCUUGGCAGCGCACAUGAGGAUCACCCAUGUGGUGCG	0.127 µM	0.266 µM		
ACAUGAGGAUCACCCAUGUGCCGUCUUGAUACCAGACGCGAAGUAGUCCCUUGGCAGCAACUACGUGACGGUCGCGCAUGUGUAG	0.0166 µM	0.0286 µM		
ACUUCAUGAGGUGAUACCAGCCAAUGACAUGAGGACAUGAGGAUCACCCAUGUUUAUGUAGGCCCUUGGCAGCAUUGUAACAUGA			0.0594 µM	0.0523 µM
CUAGGAAACUAGUAAGGGUGGUAUUGAGAUACCAGUACAGAAAUGUACCCUUGGCAGCUCACUGCAACAUGAGGAUCACCCAUGU	0.0241 µM	0.0559 µM		
GCAAUACAUGAGGAUCACCCAUGUGCAGAUACCAGAGGUGCGUGCCUCCCUUGGCAGCUGCGACGCUCUGGAAGCUUGUGUGUCU	0.0194 µM	0.0252 µM		
AUGUCGUUGAAUAUAGCGGCUUGGUGUGAUACCAGAAUGAUCAAAUUCCCUUGGCAGCAUUACAUGAGGAUCACCCAUGUUUAGG			0.0237 µM	0.0229 µM
CAUACUUGAUCCUAUGAGCCUAUUUGUGAUACCAGCAUCUAAAUUUGCCCUUGGCAGCACUAACAUGAGGAUCACCCAUGUUAUA	0.0349 µM	0.0718 µM		
GCUGGGUGCGCAAGGACCUGGCGUUGCGAUACCAGCACGGUAACGUGCCCUUGGCAGCGCACAUGAGGAUCACCCAUGUGGUGUU	0.276 µM	0.31 µM		
ACAUGAGGAUCACCCAUGUCUGCCACUGAUACCAGCGGAAGAAAACGCCCUUGGCAGCAGAACAUGAGGAUCACCCAUGUAGGCU			0.274 µM	
ACGACGCAUAGUGAUACCAGUAGAACAUGAGGAUCACCCAUGUCUGUGACGCACAAAUUCUGCCCUUGGCAGCACUAUGCGUCAG			0.0114 µM	0.0333 µM
AUUUUUCUAUCAGAUACCAGACAACUCCAAACAUGAGGAUCACCCAUGUAUUGGGUGUUCGUCCCUUGGCAGCUGUUAAUGUUAA			0.0169 µM	0.00941 µM
CGUGAUCCCUGUGAUACCAGAAGUACAUGAGGAUCACCCAUGUCAAACACAAAACCAAGCUUCCCUUGGCAGCAUAGUCGUUAAG			0.238 µM	1.31 µM
ACGAUAGGACAUGAGGAUCACCCAUGUGAUACCAGCCUGGAAACAGGCCCUUGGCAGCACAAAUACUCCAGAAACCUAUCGAAUA	0.281 µM	0.226 µM		
ACGAACUGUAGUGAUACCAGACACACAUGAGGAUCACCCAUGUUGUUAGCAUGGUGAAUAGUCCCUUGGCAGCACAGUUAGUUCG	0.0986 µM	0.217 µM		
UGUAUGUGAAGUGAUACCAGUCCAUAAACUGGAACAUGAGGAUCACCCAUGUAAUGGGUGGACCCUUGGCAGCACUUCUCAUACU			0.122 µM	0.136 µM
AAAUAAAUCACAUGAGGAUCACCCAUGGAUACCAGGCCUGGAAACAGCCCUUGGCAGCCACAUGAGGAUCACCCAUGUGCUAAUA	0.213 µM	0.219 µM		
AUAAGUAUGUUUUCGUGUUUUAUUACAGAUACCAGACUAUACGUUGUCCCUUGGCAGCUGGAUUACAUGAGGAUCACCCAUGUUG	0.0231 µM	0.053 µM		
ACAUCCAGGUUAAUCGUGGACAUGGUCGAUACCAGUAUUUUAAUCUACCCUUGGCAGCGACAUGAGGAUCACCCAUGUGCGAUGA	0.0143 µM	0.0314 µM		
UUUUUCGCGGGUGAUACCAGCAAAGCUGUACUGGUCUGGUACAUGAGGAUCACCCAUGUUUGCCCUUGGCAGCGCUCGGGAGAAG	0.0295 µM	0.0719 µM		
ACCUACACGGAGACGUGUAGGAGUAAUGAUACCAGCAUGGAGACAUGCCCUUGGCAGCGUUACAUGAGGAUCACCCAUGUACGUU	0.0102 µM	0.0141 µM		
AACUGGAAAAGUGAUACCAGAGACAUGAGGAUCACCCAUGUACAUGAGGAUCACCCAUGUCUCCCUUGGCAGCACAAAAGGGAGA	0.0306 µM	0.0648 µM		
AUAUGAUCAUGGGAUACCAGAAAUGGUAUUCCUUUAUUUCUUACAUGAGGAUCACCCAUGUUCCCUUGGCAGCUUAUGAUCAUAU	0.075 µM	0.282 µM		
UCCUCCUCCGGAAGGAGGAGGAGUUGCGAUACCAGCCCGGAAACGGGCCCUUGGCAGCGCACAUGAGGAUCACCCAUGUCAUGUU	0.0184 µM	0.0241 µM		
AAAAUAAAUAAAACACGUAACAUGAAGGAUACCAGACAGGAAACUGUCCCUUGGCAGCCUCUACAUGAGGAUCACCCAUGUCGUG				0.0308 µM

Sequence	apparent Kd [1]	apparent Kd [2]	apparent Kd [3]	apparent Kd [4]
AUUUAUUGUCGUGAUACCAGACAUACAUGAGGAUCACCCAUGUUAAGUAACAUUUUUUAGGUCCCUUGGCAGCACUUUUUAAUUA			0.0261 µM	0.0158 µM
GUGAGGUUUGAUGAUACCAGAUGUGGUGGGAACAUGAGGAUCACCCAUGUUGUGAAACAGGUCCCUUGGCAGCAUGAGAGAGCUU			0.0478 µM	0.0443 µM
CGAAUACCAAUUGAUACCAGCAUGUUAACAUGAGGAUCACCCAUGUUAAGGAUAACAUAAUGCCCUUGGCAGCAACGUAAAUUCG			0.0229 µM	0.0135 µM
ACAUGAGGAUCACCCAUGUUCCUCGCCGAUACCAGUGAAGAAGAACGCCCUUGGCAGCGGAAAGAAUAUUUUGGAGAUGAGGUAU	0.164 µM	0.189 µM		
GGGUAUGAUCCGGAUACCAGCGAACAUGAGGAUCACCCAUGUGACCUAAGAUAGGCUCUACGCCCUUGGCAGCCGCGAUCGCGUU			0.0248 µM	0.0161 µM
AUGUCAUUGGUGUAGCUGUGAAAUGGCGAUACCAGCGUGGAAACACGCCCUUGGCAGCGCCAAAACAUGAGGAUCACCCAUGUUA	0.0876 µM	0.272 µM		
CUUGGUAGAUCCUAGCUGCCAAGAGGUGAUACCAGCAUCGAAAGAUGCCCUUGGCAGCACCAACAUGAGGAUCACCCAUGUAAUA			0.0707 µM	0.339 µM
CCACACAUGAGGAUCACCCAUGUAAUUGAUACCAGAUUUAAAUGAGUCCCUUGGCAGCAGUGAGCUAGAGUUGUCGUAUAUAUGG			0.017 µM	0.0189 µM
AGACAUGAGGAUCACCCAUGUAGUAUGGAUACCAGAUCCAGAUUUAUCCCUUGGCAGCUGUGGUACAGCGAUGGAUUGCUCCUAG	0.038 µM	0.0398 µM		
ACAUGAGGAUCCGAUACCAGCCACAUGAGGAUCACCCAUGUAGUACAUGAGGAUCACCCAGGCCCUUGGCAGCGGACAUGAGGAU	0.178 µM	1.9 µM		
AUCGUACCUAAUGAUACCAGCAAGUGAUCAUAACAUGAGGAUCACCCAUGUAAUCAGUGAUGCCCUUGGCAGCAUAAUCGUUACA			0.163 µM	0.127 µM
UAUUUGGUGCGCGAGCGUUGGAUAAUUGAUACCAGUGAAGAAGAGCGCCCUUGGCAGCGAAUCCUAACAUGAGGAUCACCCAUGU			0.041 µM	0.0567 µM
AGACAUGAGGAUCACCCAUGUAGCACGGAUACCAGAUCCAGAUUUAUCCCUUGGCAGCUGUGGUACAGCGUUGCAACGCUCCUAG	0.0187 µM	0.0294 µM		
ACAUAGAGAUUAAUCGUGGGCAUACUCGAUACCAGUAUUUUAACCUACCCUUGGCAGCGACAUGAGGAUCACCCAUGUGAGAUGA	0.0222 µM	0.0395 µM		
AUAAGUAAUGUCUCGUGUAUUAUUACAGAUACCAGACUAUCCUAUGUCCCUUGGCAGCUGGAUUACAUGAGGAUCACCCAUGUUG	0.0232 µM	0.0275 µM		
ACCAGCACACAUGAUACCAGCGACAUGAGGAUCACCCAUGUACGGCGUGUAUCGAAAGGUUGCCCUUGGCAGCAUGAUAGUGCUA	0.0128 µM	0.129 µM		
UUAGAUAUGACGGAUACCAGCGUGUUGUAGAACAUGAGGAUCACCCAUGUAGUGAUCGAGCGCCCUUGGCAGCUGGUAUGUUUGG			0.179 µM	0.482 µM
GGAUAGAUAGGAGAUACCAGAUACAUAAACAUGAGGAUCACCCAUGUGUCUGCACUAAGUAUCCCUUGGCAGCUCGGAGAUCUGA			0.0176 µM	0.015 µM
AAAAUAAAUAAAACACGUAACAUGAAGGAUACCAGCCAGAAAACUGGCCCUUGGCAGCCUCUACAUGAGGAUCACCCAUGUCGUG			0.305 µM	0.028 µM
CGAUCUUUCGAAAGAAGGAUCGAUUCUGAUACCAGAGACGAAAGUCUCCCUUGGCAGCAGUGCCAACAUGAGGAUCACCCAUGUA			0.0224 µM	0.0213 µM
AAACGUUGCUCAGAUACCAGACAUGAGGAUCACCCAUGUACCGAGGUACCCGAAAGGAAUGUCCCUUGGCAGCUGAGCAACGAAA	0.011 µM	0.123 µM		
UGACAUUGCUGCGAUACCAGACAUGAGGAUCACCCAUGUACCAAGGUACCCGAAAGGAAUGUCCCUUGGCAGCGCAGCAAUGUCU	0.0094 µM	0.0213 µM		
GCACCAGGUACGGAUACCAGAAUUUGCCAAUUGGGUGAACAUGAGGAUCACCCAUGUUAUUUCCCUUGGCAGCCGUACCUGGUGC	0.00875 µM	0.0159 µM		
